Assay results taken from ChEMBL document CHEMBL3244241, “Synthesis of cephalotaxine esters and correlation of their structures with antitumor activity” (J Med Chem, 1977).

Columns and labels:
Mus musculus [1] = assay: Toxicity in DBA/2 mouse allografted with mouse P388 cells assessed as change in body weight at 160 mg/kg/day, ip for 9 days compound administered through saline vehicle; assay type: organism-based; set-up: route intraperitoneal; conditions: in vivo, 216 h
Method in brief: (§1)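 DBA/2 mice bearing P388 lymphocytic leukemia received one intraperitoneal injection per day for 9 days, given in the vehicle named for each test (water/alcohol-based, saline or saline + Tween 80). Toxicity was noted during dosing alongside survival scoring (T/C, treated versus control mean survival time).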

P388 [2] = assay: Antitumor activity against mouse P388 cells allografted in DBA/2 mouse assessed as host survival at 160 mg/kg/day, ip for 9 days compound administered through saline vehicle relative to control; assay type: functional; conditions: route intraperitoneal
Method in brief: (§2)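 P388 lymphocytic leukemia in DBA/2 mice. Dosing was one intraperitoneal injection per day for 9 days in the vehicle stated. […] Duplicate tests were run for some doses.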

P388 [3] = assay: Antitumor activity against mouse P388 cells allografted in DBA/2 mouse assessed as host survival at 320 mg/kg/day, ip for 9 days compound administered through saline vehicle relative to control; assay type: functional; conditions: route intraperitoneal; method in brief: as §2
P388 [4] = assay: Antitumor activity against mouse P388 cells allografted in DBA/2 mouse assessed as host survival at 80 mg/kg/day, ip for 9 days compound administered through saline vehicle relative to control; assay type: functional; conditions: route intraperitoneal; method in brief: as §2
Mus musculus [5] = assay: Toxicity in DBA/2 mouse allografted with mouse P388 cells assessed as change in body weight at 320 mg/kg/day, ip for 9 days compound administered through saline vehicle; assay type: organism-based; set-up: route intraperitoneal; conditions: in vivo, 216 h; method in brief: as §1
Mus musculus [6] = assay: Toxicity in DBA/2 mouse allografted with mouse P388 cells assessed as change in body weight at 80 mg/kg/day, ip for 9 days compound administered through saline vehicle; assay type: organism-based; set-up: route intraperitoneal; conditions: in vivo, 216 h; method in brief: as §1
Mus musculus [7] = assay: Toxicity in DBA/2 mouse allografted with mouse P388 cells up to 320 mg/kg/day, ip for 9 days; assay type: organism-based; set-up: route intraperitoneal; conditions: in vivo, 216 h; method in brief: as §1

COC1=C[C@]23CCCN2CCc2cc4c(cc2[C@@H]3[C@@H]1OC(=O)[C@@H](OC(=O)OCC(Cl)(Cl)Cl)c1ccccc1)OCO4
Activity (Mus musculus [1]): 1.2 g | T/C (P388 [2]): 154% | T/C (P388 [3]): 136% | T/C (P388 [4]): 138% | Activity (Mus musculus [5]): -2.3 g | Activity (Mus musculus [6]): -1 g | Activity (Mus musculus [7]): Toxic
